Reference: ChEMBL document CHEMBL3232844, “Synthesis and structure activity relationships of schweinfurthin indoles” (2014)

Assays:
Format in all cases: functional
HOP-92 = assay: Cytotoxicity against human HOP92 cells
How it was run: (§1)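 Tested in a 60-cell-line human tumor panel screen; the read-out is growth inhibition, reported as GI50 for each cell line.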

Malme-3M = assay: Cytotoxicity against human MALME-3M cells; settings: for CC50: read-out: pLC50 (the source's name) (converted); for TGI: read-out: pTGI (converted); how it was run: as §1
RPMI-8226 = assay: Cytotoxicity against human RPMI8226 cells; settings: for CC50: read-out: pLC50 (the source's name) (converted); for TGI: read-out: pTGI (converted); how it was run: as §1
[1] = Cytotoxicity against human UACC257 cells; settings: for GI50: UACC-257; for TGI: UACC-257, read-out: pTGI (converted)
How it was run: (§2)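 Cell line run as part of the 60-cell-line screening panel; growth inhibition was reported as a GI50 for each line.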

NCI-H522 = assay: Cytotoxicity against human NCI-H522 cells; settings: for CC50: read-out: pLC50 (the source's name) (converted); for TGI: read-out: pTGI (converted); how it was run: as §1
SF-295 = assay: Cytotoxicity against human SF295 cells; settings: for CC50: read-out: pLC50 (the source's name) (converted); for TGI: read-out: pTGI (converted); how it was run: as §1
TK-10 = assay: Cytotoxicity against human TK10 cells; settings: for TGI: read-out: pTGI (converted); how it was run: as §2
[2] = Cytotoxicity against human EKVX cells; settings: for CC50: read-out: pLC50 (the source's name) (converted); for TGI: read-out: pTGI (converted); how it was run: as §1
SN12C = assay: Cytotoxicity against human SN12C cells; settings: for TGI: read-out: pTGI (converted); how it was run: as §1
U-251 = assay: Cytotoxicity against human U251 cells; settings: for CC50: read-out: pLC50 (the source's name) (converted); for TGI: read-out: pTGI (converted); how it was run: as §2
HT-29 = assay: Cytotoxicity against human HT-29 cells; settings: for CC50: read-out: pLC50 (the source's name) (converted); for TGI: read-out: pTGI (converted); how it was run: as §1
[3] = Cytotoxicity against human OVCAR3 cells; settings: for GI50: OVCAR-3; for CC50: OVCAR-3, read-out: pLC50 (the source's name) (converted); for TGI: OVCAR-3, read-out: pTGI (converted); how it was run: as §1
SR = assay: Cytotoxicity against human SR cells; settings: for CC50: read-out: pLC50 (the source's name) (converted); for TGI: read-out: pTGI (converted); how it was run: as §2
RXF 393 = assay: Cytotoxicity against human RXF393 cells; settings: for TGI: read-out: pTGI (converted); how it was run: as §1
SW-620 = assay: Cytotoxicity against human SW620 cells; how it was run: as §2
[4] = Cytotoxicity against human Hs578T cells; settings: Hs-578T; how it was run: as §1
SK-MEL-28 = assay: Cytotoxicity against human SK-MEL-28 cells; how it was run: as §1
[5] = read-out: pLC50 (the source's name) (converted)

With `COc1cc(/C=C/c2cc(O)c3c(C/C=C(\C)CCC=C(C)C)c[nH]c3c2)cc2c1O[C@]1(C)CC[C@@H](O)C(C)(C)[C@H]1C2` the GI50 (HOP-92) was 724 nM, the CC50 (HOP-92; [5]) was > 100000 nM and the TGI (HOP-92; read-out: pTGI (converted)) was 8710 nM. For the same compound, the GI50 (Malme-3M) was 2950 nM, the CC50 (Malme-3M) was > 100000 nM and the TGI (Malme-3M) was 61700 nM. The GI50 (RPMI-8226) was 158 nM, the CC50 (RPMI-8226) was > 100000 nM and the TGI (RPMI-8226) was 1660 nM. For the same compound, the GI50 [1] was 9120 nM, the CC50 ([1]; UACC-257, read-out: pLC50 (the source's name) (converted)) was > 100000 nM and the TGI [1] was 49000 nM. The GI50 (NCI-H522) was 2630 nM, the CC50 (NCI-H522) was > 100000 nM and the TGI (NCI-H522) was 16600 nM. The GI50 (SF-295; read-out: GI50) was 110 nM, the GI50 (SF-295; read-out: pGI50 (converted)) was 112 nM and the CC50 (SF-295) was 2880 nM. The TGI (SF-295) was 417 nM, the GI50 (TK-10) was 16600 nM and the LC50 (TK-10) was > 100000 nM. The TGI (TK-10) was > 100000 nM, the GI50 [2] was 724 nM and the CC50 [2] was > 100000 nM. For the same compound, the TGI [2] was 4470 nM, the GI50 (SN12C) was 60300 nM and the LC50 (SN12C) was > 100000 nM. For the same compound, the TGI (SN12C) was > 100000 nM, the GI50 (U-251) was 603 nM and the CC50 (U-251) was > 100000 nM. For the same compound, the TGI (U-251) was > 100000 nM, the GI50 (HT-29) was 219 nM and the CC50 (HT-29) was 20400 nM. The TGI (HT-29) was 1660 nM, the GI50 [3] was 33900 nM and the CC50 [3] was > 100000 nM. The TGI [3] was > 100000 nM, the GI50 (SR) was 550 nM and the CC50 (SR) was > 100000 nM. For the same compound, the TGI (SR) was 29500 nM, the GI50 (RXF 393) was 66.1 nM and the LC50 (RXF 393) was 3630 nM. For the same compound, the TGI (RXF 393) was 309 nM.
In the case of `COc1cc(/C=C/c2cc(OC)c3cc[nH]c3c2)cc2c1O[C@]1(C)CC[C@@H](O)C(C)(C)[C@H]1C2`, the GI50 (Malme-3M) is reported as 575 nM, the CC50 (Malme-3M) is reported as > 100000 nM and the TGI (Malme-3M) is reported as 4900 nM. It also gave a GI50 (SW-620) of 309 nM, a CC50 (SW-620; [5]) of 5500 nM and a TGI (SW-620; read-out: pTGI (converted)) of 1350 nM. The GI50 (RPMI-8226) was 28.2 nM, the CC50 (RPMI-8226) was > 100000 nM and the TGI (RPMI-8226) was 85.1 nM. It also gave a GI50 [1] of 295 nM, a TGI [1] of 759 nM and a GI50 (NCI-H522) of 708 nM. For the same compound, the CC50 (NCI-H522) was > 100000 nM, the TGI (NCI-H522) was 2880 nM and the GI50 (SF-295; read-out: GI50) was 55 nM. For the same compound, the GI50 (SF-295; read-out: pGI50 (converted)) was 55 nM, the CC50 (SF-295) was 794 nM and the TGI (SF-295) was 224 nM. For the same compound, the GI50 (TK-10) was 1550 nM, the LC50 (TK-10) was > 100000 nM and the TGI (TK-10) was 11000 nM. The GI50 [2] was 537 nM, the CC50 [2] was > 100000 nM and the TGI [2] was 6030 nM. For the same compound, the GI50 (SN12C) was 6170 nM, the LC50 (SN12C) was > 100000 nM and the TGI (SN12C) was 51300 nM. It also gave a GI50 (U-251) of 331 nM, a CC50 (U-251) of 31600 nM and a TGI (U-251) of 3630 nM. For the same compound, the GI50 [4] was 51.3 nM, the LC50 [4] was > 100000 nM and the TGI ([4]; read-out: pTGI (converted)) was 776 nM. It also gave a GI50 (SK-MEL-28) of 209 nM, a TGI (SK-MEL-28; read-out: pTGI (converted)) of 776 nM and a GI50 (HT-29) of 288 nM. For the same compound, the CC50 (HT-29) was > 100000 nM, the TGI (HT-29) was 1780 nM and the GI50 [3] was 1200 nM. For the same compound, the CC50 [3] was 10000 nM, the TGI [3] was 3160 nM and the GI50 (SR) was 302 nM. The CC50 (SR) was > 100000 nM, the TGI (SR) was 5620 nM and the GI50 (RXF 393) was 24 nM. For the same compound, the LC50 (RXF 393) was 316 nM and the TGI (RXF 393) was 60.3 nM.
